Experimental data reported in ChEMBL document CHEMBL4689842, “EUbOPEN Chemogenomics Library wave 1” (2021).

System: Fibroblast
Assay: Multiplex assay against human fibroblast
Format: toxicity, cell-based
How it was run: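 Phenotypes for tubulin, mitochondrial mass and membrane permeability are expressed as per cents of healthy-nucleus cells. Cells were stained live at seeding with Hoechst33342, BioTracker Green Microtubule Cytoskeleton Dye, MitoTracker Red and Annexin V Alexa Fluor 680, then imaged after compound addition on a CQ1 microscope at 37°C and 5% CO2. Machine-learning gating in CellPathfinder separated Hoechst high-intensity objects from normal cells, divided normal cells by nuclear state (healthy, pyknosed, fragmented) and divided pyknosed cells into mitotic or apoptotic.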

[1] = 12 h, 1 µM, compound concentration 1 uM, replicate 1
[2] = 12 h, 1 µM, compound concentration 1 uM, replicate 2
[3] = 12 h, 10 µM, compound concentration 10 uM, replicate 1
[4] = 12 h, 10 µM, compound concentration 10 uM, replicate 2
[5] = 24 h, 1 µM, compound concentration 1 uM, replicate 1
[6] = 24 h, 1 µM, compound concentration 1 uM, replicate 2
[7] = 24 h, 10 µM, compound concentration 10 uM, replicate 1
[8] = 24 h, 10 µM, compound concentration 10 uM, replicate 2
[9] = 48 h, 1 µM, compound concentration 1 uM, replicate 1
[10] = 48 h, 1 µM, compound concentration 1 uM, replicate 2
[11] = 48 h, 10 µM, compound concentration 10 uM, replicate 1
[12] = 48 h, 10 µM, compound concentration 10 uM, replicate 2

Cl.N#Cc1ccc2[nH]cc(CCCCN3CCN(c4ccc5oc(C(N)=O)cc5c4)CC3)c2c1 [VILAZODONE HYDROCHLORIDE]
Population Apoptotic (%) [1]: 75% | Population Fragmented Nuclei (%) [1]: 38% | Population Healthy Nuclei (%) [1]: 22% | Population Hoechst High Intensity Objects (%) [1]: 19% | Population Membrane Permeable-Phenotype (%) [1]: 28% | Population Mitochondria Different-Phenotype (%) [1]: 9% | Population Mitotic Cells (%) [1]: 25% | Population Normal (%) [1]: 80% | Population Pyknosed Nuclei (%) [1]: 38% | Population Tubulin-Different-Phenotype (%) [1]: 47% | Total Cell Count [1]: 116 | Population Apoptotic (%) [2]: 27% | Population Fragmented Nuclei (%) [2]: 14% | Population Healthy Nuclei (%) [2]: 70% | Population Hoechst High Intensity Objects (%) [2]: 2% | Population Membrane Permeable-Phenotype (%) [2]: 6% | Population Mitochondria Different-Phenotype (%) [2]: 30% | Population Mitotic Cells (%) [2]: 72% | Population Normal (%) [2]: 97% | Population Pyknosed Nuclei (%) [2]: 15% | Population Tubulin-Different-Phenotype (%) [2]: 18% | Total Cell Count [2]: 50 | Population Apoptotic (%) [3]: 69% | Population Fragmented Nuclei (%) [3]: 19% | Population Healthy Nuclei (%) [3]: 18% | Population Hoechst High Intensity Objects (%) [3]: 35% | Population Membrane Permeable-Phenotype (%) [3]: 17% | Population Mitochondria Different-Phenotype (%) [3]: 21% | Population Mitotic Cells (%) [3]: 30% | Population Normal (%) [3]: 64% | Population Pyknosed Nuclei (%) [3]: 62% | Population Tubulin-Different-Phenotype (%) [3]: 52% | Total Cell Count [3]: 197 | Population Apoptotic (%) [4]: 67% | Population Fragmented Nuclei (%) [4]: 20% | Population Healthy Nuclei (%) [4]: 14% | Population Hoechst High Intensity Objects (%) [4]: 10% | Population Membrane Permeable-Phenotype (%) [4]: 38% | Population Mitochondria Different-Phenotype (%) [4]: 46% | Population Mitotic Cells (%) [4]: 32% | Population Normal (%) [4]: 89% | Population Pyknosed Nuclei (%) [4]: 64% | Population Tubulin-Different-Phenotype (%) [4]: 92% | Total Cell Count [4]: 72 | Population Apoptotic (%) [5]: 63% | Population Fragmented Nuclei (%) [5]: 32% | Population Healthy Nuclei (%) [5]: 42% | Population Hoechst High Intensity Objects (%) [5]: 25% | Population Membrane Permeable-Phenotype (%) [5]: 21% | Population Mitochondria Different-Phenotype (%) [5]: 8% | Population Mitotic Cells (%) [5]: 36% | Population Normal (%) [5]: 74% | Population Pyknosed Nuclei (%) [5]: 25% | Population Tubulin-Different-Phenotype (%) [5]: 51% | Total Cell Count [5]: 118 | Population Apoptotic (%) [6]: 60% | Population Fragmented Nuclei (%) [6]: 15% | Population Healthy Nuclei (%) [6]: 78% | Population Hoechst High Intensity Objects (%) [6]: 1% | Population Membrane Permeable-Phenotype (%) [6]: 3% | Population Mitochondria Different-Phenotype (%) [6]: 19% | Population Mitotic Cells (%) [6]: 40% | Population Normal (%) [6]: 98% | Population Pyknosed Nuclei (%) [6]: 6% | Population Tubulin-Different-Phenotype (%) [6]: 18% | Total Cell Count [6]: 54 | Population Apoptotic (%) [7]: 66% | Population Fragmented Nuclei (%) [7]: 22% | Population Healthy Nuclei (%) [7]: 23% | Population Hoechst High Intensity Objects (%) [7]: 35% | Population Membrane Permeable-Phenotype (%) [7]: 50% | Population Mitochondria Different-Phenotype (%) [7]: 20% | Population Mitotic Cells (%) [7]: 33% | Population Normal (%) [7]: 64% | Population Pyknosed Nuclei (%) [7]: 53% | Population Tubulin-Different-Phenotype (%) [7]: 50% | Total Cell Count [7]: 197 | Population Apoptotic (%) [8]: 75% | Population Fragmented Nuclei (%) [8]: 31% | Population Healthy Nuclei (%) [8]: 9% | Population Hoechst High Intensity Objects (%) [8]: 18% | Population Membrane Permeable-Phenotype (%) [8]: 30% | Population Mitochondria Different-Phenotype (%) [8]: 90% | Population Mitotic Cells (%) [8]: 24% | Population Normal (%) [8]: 81% | Population Pyknosed Nuclei (%) [8]: 59% | Population Tubulin-Different-Phenotype (%) [8]: 90% | Total Cell Count [8]: 79 | Population Apoptotic (%) [9]: 60% | Population Fragmented Nuclei (%) [9]: 35% | Population Healthy Nuclei (%) [9]: 53% | Population Hoechst High Intensity Objects (%) [9]: 30% | Population Mitochondria Different-Phenotype (%) [9]: 0% | Population Mitotic Cells (%) [9]: 40% | Population Normal (%) [9]: 69% | Population Pyknosed Nuclei (%) [9]: 10% | Population Tubulin-Different-Phenotype (%) [9]: 43% | Total Cell Count [9]: 136 | Population Apoptotic (%) [10]: 33% | Population Fragmented Nuclei (%) [10]: 39% | Population Healthy Nuclei (%) [10]: 57% | Population Hoechst High Intensity Objects (%) [10]: 13% | Population Membrane Permeable-Phenotype (%) [10]: 7% | Population Mitochondria Different-Phenotype (%) [10]: 1% | Population Mitotic Cells (%) [10]: 66% | Population Normal (%) [10]: 86% | Population Pyknosed Nuclei (%) [10]: 2% | Population Tubulin-Different-Phenotype (%) [10]: 64% | Total Cell Count [10]: 153 | Population Apoptotic (%) [11]: 50% | Population Fragmented Nuclei (%) [11]: 22% | Population Healthy Nuclei (%) [11]: 23% | Population Hoechst High Intensity Objects (%) [11]: 38% | Population Membrane Permeable-Phenotype (%) [11]: 51% | Population Mitochondria Different-Phenotype (%) [11]: 21% | Population Mitotic Cells (%) [11]: 50% | Population Normal (%) [11]: 61% | Population Pyknosed Nuclei (%) [11]: 53% | Population Tubulin-Different-Phenotype (%) [11]: 51% | Total Cell Count [11]: 230 | Population Apoptotic (%) [12]: 34% | Population Fragmented Nuclei (%) [12]: 15% | Population Healthy Nuclei (%) [12]: 34% | Population Hoechst High Intensity Objects (%) [12]: 44% | Population Membrane Permeable-Phenotype (%) [12]: 31% | Population Mitochondria Different-Phenotype (%) [12]: 40% | Population Mitotic Cells (%) [12]: 65% | Population Normal (%) [12]: 55% | Population Pyknosed Nuclei (%) [12]: 50% | Population Tubulin-Different-Phenotype (%) [12]: 72% | Total Cell Count [12]: 247
